Activity calls are given as the source filed them. The rule behind the calls is not given here.
Columns and labels:
MCF7 = assay: Antiproliferative activity against human MCF7 cells assessed as reduction in cell viability after 72 hrs by sulforhodamine B assay; format: functional, cell-based; conditions: MCF7, 72 h
In short: (§1)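 SRB assay. Exponentially growing cells seeded at 3000–5000/well, compounds added serially diluted after 24 h, cultured 72 h. Cells fixed with 10% TCA, stained with SRB, dye dissolved in 10 mM Tris-HCl, absorbance read at 560 nm. Inhibition = (ODcontrol − ODtreated)/ODcontrol × 100%. IC50 is the mean of at least three independent tests.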

Homo sapiens [1] = species on record: Homo sapiens; assay: Selectivity index, ratio of IC50 for human PI3K p110beta/p85alpha to IC50 for human PI3Kalpha by HTRF assay
In short: (§2)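 The PI3K isoforms were assayed with an HTRF kit. Each enzyme was incubated in assay buffer containing 10 μM PIP2, and the reaction was started with ATP and run 30 min at room temperature. Stop solution and detection mix were then added and light emission was read. IC50 values were averages of at least 3 separate determinations, and each index is the ratio of IC50 values.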

[2] = molecular target: T1, Phosphatidylinositol 4,5-bisphosphate 3-kinase catalytic subunit alpha isoform (Homo sapiens, UniProt P42336); assay: Inhibition of PI3Kalpha in human U87MG cells assessed as reduction in rhIGF1-stimulated AKT phosphorylation at Thr308 treated for 1 hr followed by incubation with IGF1 for 10 mins by western blot analysis; format: cell-based; conditions: U-87 MG, dose 0.01-1 µM, time 70.0 min
In short: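 U87MG or Rh30 cells held 24 h in serum-free medium, exposed to compound for 1 h, then stimulated with 50 ng/ml IGF-I for 10 min. Lysates blotted for Akt, pAkt T308 and pAkt S473.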

[3] = Half life in rat at 10 mg/kg, po; format: ADME, organism-based; conditions: in vivo
In short: (§3)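 Male rats given 10 mg/kg p.o.; Cmax and terminal half-life taken from the plasma concentration–time profile.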

[4] = molecular target: Phosphatidylinositol 4,5-bisphosphate 3-kinase catalytic subunit delta isoform (Homo sapiens) (UniProt O00329); assay: Inhibition of PI3Kdelta (unknown origin) transfected in human Rh30 cells assessed as reduction in AKT phosphorylation at Ser473 residue at 10XIC50 by western blot analysis; format: cell-based
In short: (§4)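 Rh30 cells ectopically expressing membrane-anchored, N-terminally myristoylated, constitutively active p110α, β, γ or δ. Akt phosphorylation assessed by Western blot; lysates made in RIPA buffer, equal protein heated at 95 °C for 10 min in SDS loading buffer.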

[5] = Inhibition of human PI3K p110alpha E545K mutant/p85alpha using PIP2 as substrate incubated for 30 mins in presence of ATP by HTRF assay
[6] = molecular target: Phosphatidylinositol 4,5-bisphosphate 3-kinase catalytic subunit beta isoform (Homo sapiens) (UniProt P42338); assay: Inhibition of PI3Kbeta (unknown origin) transfected in human Rh30 cells assessed as reduction in AKT phosphorylation at Ser473 residue at 10XIC50 by western blot analysis; format: cell-based; in short: as §4
[7] = molecular target: T1, Phosphatidylinositol 4,5-bisphosphate 3-kinase catalytic subunit alpha isoform; assay: Inhibition of PI3Kalpha (unknown origin) transfected in human Rh30 cells assessed as reduction in AKT phosphorylation at Thr308 residue at 14 nM by western blot analysis; format: cell-based; in short: as §4
[8] = Cmax in rat at 10 mg/kg, po; format: ADME, organism-based; set-up: route oral, dose 10 mg/kg; conditions: in vivo; in short: as §3
PC-3 = assay: Antiproliferative activity against human PC-3 cells assessed as reduction in cell viability after 72 hrs by sulforhodamine B assay; format: functional, cell-based; conditions: PC-3, 72 h; in short: as §1
[9] = Metabolic stability in human hepatocytes assessed as intrinsic clearance; format: ADME, cell-based, Hepatocyte; conditions: read-out: CLH
[10] = Inhibition of human PI3K p110alpha H1047R mutant/p85alpha using PIP2 as substrate incubated for 30 mins in presence of ATP by HTRF assay
[11] = Toxicity in BALB/cA nude mouse xenografted with human SK-OV-3 cells assessed as blood glucose level at 5 to 20 mg/kg, po administered once a day for 18 days by glucose meter analysis; format: organism-based; conditions: in vivo, 432 h, dose 5-20 mg/kg/day, time 18 day
In short: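 Female BALB/cA nude mice, 4–5 weeks old, carried s.c. SKOV-3 xenograft fragments. They were dosed orally once daily for 18 days with vehicle or compound, then fasted 6 h and given glucose orally at 2 g/kg. Blood was sampled at set times up to 2 h, and glucose was measured with a blood glucose meter.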

BT-474 = assay: Antiproliferative activity against human BT-474 cells assessed as reduction in cell viability after 72 hrs by sulforhodamine B assay; format: functional, cell-based; conditions: BT-474, 72 h; in short: as §1
[12] = molecular target: T1, Phosphatidylinositol 4,5-bisphosphate 3-kinase catalytic subunit alpha isoform; assay: Inhibition of PI3Kalpha (unknown origin) transfected in human Rh30 cells assessed as reduction in AKT phosphorylation at Ser473 at 14 nM by western blot analysis; format: cell-based; in short: as §4
HCC1954 = assay: Antiproliferative activity against human HCC1954 cells assessed as reduction in cell viability after 72 hrs by sulforhodamine B assay; format: functional, cell-based; conditions: HCC1954, 72 h; in short: as §1
Mus musculus = assay: In vivo inhibition of PI3Kalpha in BALB/cA nude mouse xenografted with human SK-OV-3 cells assessed as reduction in AKT phosphorylation at Ser473 residue in tumor at 5 mg/kg, po measured after 2 hrs by Western blot analysis; format: functional, organism-based
In short: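 Nude mice carrying SKOV-3 xenografts of 200 mm³ got a single oral 5 mg/kg dose. Tumors were collected at 0, 2, 4 or 8 h, homogenized, and pAkt S473 probed by Western blot.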

Homo sapiens [13] = species on record: Homo sapiens; assay: Selectivity index, ratio of IC50 for human PI3Kgamma R459Q mutant to IC50 for human PI3Kalpha by HTRF assay; in short: as §2
[14] = Oral bioavailability in rat at 10 mg/kg; format: ADME, organism-based; conditions: in vivo
In short: (§5)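 Male rats were dosed orally at 10 mg/kg, with a parallel i.v. arm at 5 mg/kg. Plasma PK parameters were derived, including Cmax, Tmax, T1/2 and AUC0-∞, with oral bioavailability (F) reported against the i.v. arm.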

[15] = Tmax in rat at 10 mg/kg, po; format: ADME, organism-based; conditions: in vivo; in short: as §5
[16] = test system: RAF proto-oncogene serine/threonine-protein kinase (Homo sapiens), P04049 [Y340D,Y341D]; assay: Inhibition of human recombinant c-Raf Y340D/Y341D mutant (306 to end residues) using inactive MEK1 as substrate at 10 uM incubated for 40 mins in presence of [gamma33P-ATP] by radiometric scintillation counting analysis
[17] = molecular target: Phosphatidylinositol 4,5-bisphosphate 3-kinase catalytic subunit delta isoform (Homo sapiens) (UniProt O00329); assay: Inhibition of PI3Kdelta (unknown origin) transfected in human Rh30 cells assessed as reduction in AKT phosphorylation at Thr308 residue at 10XIC50 by western blot analysis; format: cell-based; in short: as §4
SK-OV-3 = assay: Antitumor activity against human SK-OV-3 cells xenografted in BALB/cA nude mouse assessed as tumor growth at 20 mg/kg, po administered once a day for 21 days and measured twice per week; format: functional; conditions: dose 20 mg/kg/day; time 21 day
In short: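 Female BALB/cA nude mice, 4–5 weeks old. SKOV-3 xenografts passaged once in vivo, then 1.5 mm³ fragments implanted s.c. in the right flank by trocar. At about 100 mm³ mice were randomized to vehicle or drug given orally once daily. Tumor size and body weight measured twice weekly; V = length × width²/2.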

Homo sapiens [18] = species on record: Homo sapiens; assay: Selectivity index, ratio of IC50 for human PI3K p110delta/p85alpha to IC50 for human PI3Kalpha by HTRF assay; in short: as §2
[19] = Metabolic stability in rat hepatocytes assessed as half life; format: ADME, cell-based, Hepatocyte

T1 sequence (P42336 whole entry, canonical isoform): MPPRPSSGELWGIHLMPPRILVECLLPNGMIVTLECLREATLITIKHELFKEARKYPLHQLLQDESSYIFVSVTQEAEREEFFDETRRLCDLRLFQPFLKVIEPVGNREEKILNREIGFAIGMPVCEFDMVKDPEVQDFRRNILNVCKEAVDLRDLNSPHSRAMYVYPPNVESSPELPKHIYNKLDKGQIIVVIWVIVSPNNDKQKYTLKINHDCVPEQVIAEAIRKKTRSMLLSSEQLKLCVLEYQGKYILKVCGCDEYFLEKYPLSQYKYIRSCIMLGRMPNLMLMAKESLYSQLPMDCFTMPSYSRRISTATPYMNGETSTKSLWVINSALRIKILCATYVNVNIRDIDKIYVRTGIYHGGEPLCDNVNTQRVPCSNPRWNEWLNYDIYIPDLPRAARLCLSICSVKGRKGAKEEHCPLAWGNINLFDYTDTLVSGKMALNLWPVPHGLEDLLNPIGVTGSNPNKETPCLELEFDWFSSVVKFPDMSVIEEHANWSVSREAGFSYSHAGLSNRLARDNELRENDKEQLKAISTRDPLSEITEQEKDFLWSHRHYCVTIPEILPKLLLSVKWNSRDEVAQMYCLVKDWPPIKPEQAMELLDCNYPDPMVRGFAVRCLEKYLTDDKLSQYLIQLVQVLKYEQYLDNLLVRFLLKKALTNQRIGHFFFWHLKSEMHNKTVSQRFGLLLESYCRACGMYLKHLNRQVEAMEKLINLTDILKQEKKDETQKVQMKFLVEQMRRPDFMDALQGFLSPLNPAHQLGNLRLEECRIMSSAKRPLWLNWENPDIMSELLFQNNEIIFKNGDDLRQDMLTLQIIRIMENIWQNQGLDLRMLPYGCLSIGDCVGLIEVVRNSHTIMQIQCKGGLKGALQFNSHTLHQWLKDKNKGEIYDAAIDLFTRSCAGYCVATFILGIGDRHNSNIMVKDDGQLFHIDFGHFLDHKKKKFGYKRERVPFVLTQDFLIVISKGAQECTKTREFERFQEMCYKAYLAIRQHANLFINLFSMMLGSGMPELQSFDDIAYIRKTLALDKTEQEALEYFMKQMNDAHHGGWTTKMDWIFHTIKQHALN
Sequence of Phosphatidylinositol 4,5-bisphosphate 3-kinase catalytic subunit delta isoform (Homo sapiens) (O00329 whole entry, canonical isoform): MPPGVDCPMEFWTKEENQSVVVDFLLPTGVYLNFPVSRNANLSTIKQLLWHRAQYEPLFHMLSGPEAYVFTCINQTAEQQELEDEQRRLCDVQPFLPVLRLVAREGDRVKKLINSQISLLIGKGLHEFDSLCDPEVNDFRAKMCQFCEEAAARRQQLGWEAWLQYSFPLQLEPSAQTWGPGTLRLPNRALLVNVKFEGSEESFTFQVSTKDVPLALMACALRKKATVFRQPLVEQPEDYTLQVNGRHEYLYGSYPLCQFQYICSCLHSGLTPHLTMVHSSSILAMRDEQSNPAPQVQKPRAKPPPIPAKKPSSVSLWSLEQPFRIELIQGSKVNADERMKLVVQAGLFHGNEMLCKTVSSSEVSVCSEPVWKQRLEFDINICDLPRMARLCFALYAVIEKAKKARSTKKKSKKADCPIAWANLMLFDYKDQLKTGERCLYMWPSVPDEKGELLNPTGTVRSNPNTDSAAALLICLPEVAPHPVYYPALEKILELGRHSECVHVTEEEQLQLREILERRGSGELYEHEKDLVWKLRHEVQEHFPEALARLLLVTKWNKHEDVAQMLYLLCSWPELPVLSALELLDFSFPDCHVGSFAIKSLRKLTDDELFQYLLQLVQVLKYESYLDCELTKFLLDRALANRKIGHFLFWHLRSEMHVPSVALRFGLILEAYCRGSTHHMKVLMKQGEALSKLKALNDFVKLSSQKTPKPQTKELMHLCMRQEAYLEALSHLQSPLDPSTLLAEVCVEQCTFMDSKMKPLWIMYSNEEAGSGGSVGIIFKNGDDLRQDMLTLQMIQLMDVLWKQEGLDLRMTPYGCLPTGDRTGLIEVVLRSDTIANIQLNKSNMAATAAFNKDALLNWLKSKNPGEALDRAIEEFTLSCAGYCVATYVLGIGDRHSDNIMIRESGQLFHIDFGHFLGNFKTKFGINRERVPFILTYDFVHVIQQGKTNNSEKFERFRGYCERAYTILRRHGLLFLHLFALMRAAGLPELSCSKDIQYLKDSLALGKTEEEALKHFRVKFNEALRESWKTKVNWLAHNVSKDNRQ
Sequence of Phosphatidylinositol 4,5-bisphosphate 3-kinase catalytic subunit beta isoform (Homo sapiens) (P42338 whole entry, looked up, canonical isoform): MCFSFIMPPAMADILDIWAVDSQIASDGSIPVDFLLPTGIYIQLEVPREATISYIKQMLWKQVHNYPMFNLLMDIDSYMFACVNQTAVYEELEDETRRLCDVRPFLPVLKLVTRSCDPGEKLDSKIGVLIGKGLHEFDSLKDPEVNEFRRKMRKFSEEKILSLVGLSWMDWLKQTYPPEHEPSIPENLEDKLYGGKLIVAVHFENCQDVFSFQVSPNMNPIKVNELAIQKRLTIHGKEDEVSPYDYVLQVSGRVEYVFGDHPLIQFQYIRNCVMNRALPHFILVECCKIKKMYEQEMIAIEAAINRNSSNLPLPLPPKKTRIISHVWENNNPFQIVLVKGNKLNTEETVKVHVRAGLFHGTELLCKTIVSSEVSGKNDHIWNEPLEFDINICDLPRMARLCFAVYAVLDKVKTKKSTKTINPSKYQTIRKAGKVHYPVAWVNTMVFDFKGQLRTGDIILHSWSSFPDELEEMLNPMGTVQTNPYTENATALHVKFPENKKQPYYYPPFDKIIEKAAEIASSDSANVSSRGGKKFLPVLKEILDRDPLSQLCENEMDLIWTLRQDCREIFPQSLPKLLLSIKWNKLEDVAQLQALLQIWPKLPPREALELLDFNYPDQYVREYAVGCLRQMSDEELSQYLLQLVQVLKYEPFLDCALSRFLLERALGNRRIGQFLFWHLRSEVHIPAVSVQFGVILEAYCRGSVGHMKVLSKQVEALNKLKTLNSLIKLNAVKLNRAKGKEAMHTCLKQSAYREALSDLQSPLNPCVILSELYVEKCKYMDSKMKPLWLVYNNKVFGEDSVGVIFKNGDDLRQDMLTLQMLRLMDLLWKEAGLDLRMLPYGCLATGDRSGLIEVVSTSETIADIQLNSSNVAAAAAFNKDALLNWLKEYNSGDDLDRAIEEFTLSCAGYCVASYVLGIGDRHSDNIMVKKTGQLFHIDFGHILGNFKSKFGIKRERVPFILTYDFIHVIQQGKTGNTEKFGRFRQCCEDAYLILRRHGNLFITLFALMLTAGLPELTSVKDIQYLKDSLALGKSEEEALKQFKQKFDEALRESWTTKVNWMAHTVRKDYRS
Sequence of RAF proto-oncogene serine/threonine-protein kinase (Homo sapiens), P04049 [Y340D,Y341D] (P04049 whole entry Y340D/Y341D, canonical isoform): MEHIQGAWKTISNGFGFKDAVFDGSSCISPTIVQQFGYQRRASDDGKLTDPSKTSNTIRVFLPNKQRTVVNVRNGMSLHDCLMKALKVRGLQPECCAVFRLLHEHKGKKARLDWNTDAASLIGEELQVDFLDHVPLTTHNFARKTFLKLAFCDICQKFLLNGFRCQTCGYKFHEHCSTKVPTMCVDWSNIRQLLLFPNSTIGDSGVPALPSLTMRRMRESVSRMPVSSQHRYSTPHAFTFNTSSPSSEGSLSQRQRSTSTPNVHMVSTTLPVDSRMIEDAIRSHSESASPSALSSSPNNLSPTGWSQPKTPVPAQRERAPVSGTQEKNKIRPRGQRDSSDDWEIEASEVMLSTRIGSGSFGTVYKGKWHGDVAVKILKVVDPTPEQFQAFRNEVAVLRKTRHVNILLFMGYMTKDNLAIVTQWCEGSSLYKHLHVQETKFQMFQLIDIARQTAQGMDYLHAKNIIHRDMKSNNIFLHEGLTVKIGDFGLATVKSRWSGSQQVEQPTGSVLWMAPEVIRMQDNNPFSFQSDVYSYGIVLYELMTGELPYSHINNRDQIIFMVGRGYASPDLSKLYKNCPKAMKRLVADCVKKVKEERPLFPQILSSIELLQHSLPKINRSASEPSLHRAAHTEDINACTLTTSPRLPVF

IC50 (MCF7): < 1000 nM
Ratio IC50 (Homo sapiens [1]): 101
inhibition [2]: Dose-dependent effect
half-life [3]: 89.4 min
inhibition [4]: Active
IC50 [5]: 17.1 nM
inhibition [6]: Active
inhibition [7]: Active
Cmax [8]: 832 ng/mL
IC50 (PC-3): < 1000 nM
CLint scaled [9]: 3.05 mL/min/kg
IC50 [10]: 8.4 nM
IC50 (BT-474): < 1000 nM
inhibition [12]: Active
IC50 (HCC1954): < 1000 nM
Ratio IC50 (Homo sapiens [13]): 38
bioavailability [14]: 36.9%
Tmax [15]: 52.5 min
inhibition [16]: > 50%
inhibition [17]: Active
Ratio IC50 (Homo sapiens [18]): 13
half-life [19]: 147 min
Compound: COC(=O)Nc1cc(C(F)(F)F)c(-c2nc(N3CCOCC3)c3cc(CN4CCN(S(C)(=O)=O)CC4)cn3n2)cn1 [RISOVALISIB]
Activity [11]: Non-Toxic
inhibition (Mus musculus): Active
Activity (SK-OV-3): 37%

From ChEMBL document CHEMBL4732078 (Eur J Med Chem, 2021)
